Assay results: ChEMBL document CHEMBL5338714, “Design, synthesis and biological evaluation of biphenyl-benzamides as potent FtsZ inhibitors” (Eur J Med Chem, 2022)
In brackets after ≈: the same amount, converted by molar mass.

How the values were obtained:
Bacillus subtilis [1] = experiment: Antibacterial activity against Bacillus subtilis ATCC9372 assessed as bacterial growth inhibition incubated for 18 hrs by CLSI based broth microdilution method; assay type: functional
Method in brief: (§1)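 CLSI broth microdilution. Log-phase bacteria in Mueller Hinton broth added to 2-fold serial dilutions spanning 128 to 0.25 or 2 to 0.004 µg/mL. Incubated aerobically for 18 h at 37 °C, then OD600 read. MIC is the lowest concentration giving ≥90% growth inhibition; three independent assays.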

Staphylococcus aureus [2] = experiment: Antibacterial activity against Staphylococcus aureus ATCC29213 assessed as bacterial growth inhibition incubated for 18 hrs by CLSI based broth microdilution method; assay type: functional; method in brief: as §1
Staphylococcus aureus [3] = experiment: Antibacterial activity against Staphylococcus aureus ATCC25923 assessed as bacterial growth inhibition incubated for 18 hrs by CLSI based broth microdilution method; assay type: functional; method in brief: as §1
Bacillus subtilis [4] = experiment: Antibacterial activity against Bacillus subtilis MG27 assessed as bacterial growth inhibition incubated for 18 hrs by CLSI based broth microdilution method; assay type: functional; method in brief: as §1
Bacillus subtilis [5] = experiment: Antibacterial activity against Bacillus subtilis 618 assessed as bacterial growth inhibition incubated for 18 hrs by CLSI based broth microdilution method; assay type: functional; method in brief: as §1
Bacillus subtilis [6] = experiment: Antibacterial activity against Bacillus subtilis BS01 assessed as bacterial growth inhibition incubated for 18 hrs by CLSI based broth microdilution method; assay type: functional; method in brief: as §1
[7] = Cytotoxicity against African green monkey Vero cells assessed as reduction in cell viability incubated for 72 hrs by alamar blue staining based assay; assay type: toxicity; conditions: chlorocebus sabaeus
Method in brief: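 Vero cells seeded at about 2 × 10^3 per well, 37 °C, 5% CO2. Compound added after 24 h and incubated 72 h. AlamarBlue (1:10 v/v) then added for 3 h in the dark, read at Ex/Em 560/590 nm. CC50 is the lowest concentration causing 50% loss of viability.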

[8] = Selectivity index, ratio of CC50 for African green monkey Vero cells to MIC for Bacillus subtilis ATCC9372; assay type: toxicity, cell-based; conditions: read-out: Selectivity Index
Method in brief: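 CC50 in Vero cells (72 h Alamar blue) divided by broth microdilution MIC against B. subtilis ATCC9372.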

Klebsiella pneumoniae = experiment: Antibacterial activity against Klebsiella pneumoniae 14578 assessed as bacterial growth inhibition incubated for 18 hrs by CLSI based broth microdilution method; assay type: functional
Method in brief: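 Broth microdilution to CLSI guidelines. Log-phase bacteria grown in Mueller Hinton broth, diluted, then exposed to 2-fold serial dilutions of compound (128 to 0.25 µg/mL or 2 to 0.004 µg/mL). Incubated aerobically 18 h at 37 °C. Growth read as OD600. MIC = lowest concentration giving ≥90% growth inhibition. Three independent assays.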

Staphylococcus aureus [9] = experiment: Bactericidal activity against Staphylococcus aureus ATCC25923 incubated for 24 hrs by broth microdilution method; assay type: functional
Method in brief: (§2)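 MBC from the broth microdilution plates (MHB, 2-fold dilutions). After 24 h, 5 µL aliquots from clear wells were plated on LB agar and incubated aerobically 24 h at 37 °C, then colonies counted. MBC = lowest concentration with no colonies.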

Bacillus subtilis [10] = experiment: Bactericidal activity against Bacillus subtilis ATCC9372 incubated for 24 hrs by broth microdilution method; assay type: functional; method in brief: as §2
Staphylococcus aureus [11] = experiment: Induction of resistance in Staphylococcus aureus ATCC29213 assessed as fold increase in MIC at 0.5 times MIC after 18 passages incubated for 24 hrs by resistance development assay; assay type: functional
Method in brief: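 Serial passage of S. aureus ATCC29213. Initial MIC was found by broth microdilution. Bacteria from the 0.5 × MIC tubes (duplicate) were diluted to about 5 × 10^5 CFU/mL and re-exposed to compound for 24 h at 35 °C, then fold increase in MIC was determined. Repeated for 18 passages, with norfloxacin as comparator.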

[12] = Metabolic stability in human liver microsomes assessed as half life preincubated for 5 mins followed by NADPH addition measured upto 45 mins by LC/MS analysis; assay type: ADME, Microsome; conditions: time < 50 min
Method in brief: (§3)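 Liver microsomes at 0.75 mg/mL final protein, with test article and NADPH regeneration system (6 mM) in 100 mM phosphate buffer, pH 7.4. Preincubated 5 min at 37 °C, then started with NADPH. Quenched with acetonitrile containing internal standard at 5, 15, 30 and 45 min, centrifuged, and percent remaining measured by LC/MS. Ketanserin served as reference.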

[13] = Metabolic stability in rat liver microsomes assessed as half life preincubated for 5 mins followed by NADPH addition measured upto 45 mins by LC/MS analysis; assay type: ADME, Microsome; conditions: time < 50 min; method in brief: as §3
[14] = Metabolic stability in mouse liver microsomes assessed as half life preincubated for 5 mins followed by NADPH addition measured upto 45 mins by LC/MS analysis; assay type: ADME, Microsome; conditions: time < 50 min; method in brief: as §3
[15] = Metabolic stability in human liver microsomes assessed as intrinsic clearance preincubated for 5 mins followed by NADPH addition measured upto 45 mins by LC/MS analysis; assay type: ADME, Microsome; conditions: time < 50 min, read-out: CLH; method in brief: as §3
[16] = Metabolic stability in rat liver microsomes assessed as intrinsic clearance preincubated for 5 mins followed by NADPH addition measured upto 45 mins by LC/MS analysis; assay type: ADME, Microsome; conditions: time < 50 min, read-out: CLH; method in brief: as §3
[17] = Metabolic stability in mouse liver microsomes assessed as intrinsic clearance preincubated for 5 mins followed by NADPH addition measured upto 45 mins by LC/MS analysis; assay type: ADME, Microsome; conditions: time < 50 min, read-out: CLH; method in brief: as §3

Structure (SMILES) | MIC (Bacillus subtilis [1]) [µg/mL] | MIC (Staphylococcus aureus [2]) [µg/mL] | MIC (Staphylococcus aureus [3]) [µg/mL] | other results
NC(=O)c1c(F)ccc(OCc2cccc(-c3ccc(Cl)cc3F)c2)c1F | 0.016 (≈ 0.0408 µM) | 0.5 (≈ 1.28 µM) | 0.5 (≈ 1.28 µM) | MIC (Bacillus subtilis [4]): 0.031 µg/mL (≈ 0.0791 µM); MIC (Bacillus subtilis [5]): 0.016 µg/mL (≈ 0.0408 µM); MIC (Bacillus subtilis [6]): 0.016 µg/mL (≈ 0.0408 µM)
CC(C)c1ccc(-c2cccc(COc3ccc(F)c(C(N)=O)c3F)c2)cc1 | 0.5 (≈ 1.31 µM) | > 128 | > 128 | 
NC(=O)c1c(F)ccc(OCc2cccc(-c3ccc(Cl)cc3C(F)(F)F)c2)c1F | 0.125 (≈ 0.283 µM) | 0.5 (≈ 1.13 µM) | 0.5 (≈ 1.13 µM) | 
NC(=O)c1c(F)ccc(OCc2cccc(-c3ccc(Cl)cc3)c2)c1F | 0.063 (≈ 0.169 µM) | 0.25 (≈ 0.669 µM) | 0.25 (≈ 0.669 µM) | 
Cc1cc(C(F)(F)F)ccc1-c1cccc(COc2ccc(F)c(C(N)=O)c2F)c1 | 0.031 (≈ 0.0736 µM) | 0.25 (≈ 0.593 µM) | 0.25 (≈ 0.593 µM) | MIC (Bacillus subtilis [4]): 0.063 µg/mL (≈ 0.15 µM); MIC (Bacillus subtilis [5]): 0.031 µg/mL (≈ 0.0736 µM); MIC (Bacillus subtilis [6]): 0.016 µg/mL (≈ 0.038 µM); CC50 at 72 h [7]: > 20 µg/mL; selectivity ratio [8]: > 1250
NC(=O)c1c(F)ccc(OCc2cccc(-c3ccc(C(F)(F)F)c(F)c3)c2)c1F | > 128 | > 128 | > 128 | 
COc1cc(C(F)(F)F)ccc1-c1cccc(COc2ccc(F)c(C(N)=O)c2F)c1 | 0.063 (≈ 0.144 µM) | 1 (≈ 2.29 µM) | 1 (≈ 2.29 µM) | 
Cc1ccc(-c2cccc(COc3ccc(F)c(C(N)=O)c3F)c2)cc1 | 0.125 (≈ 0.354 µM) | 0.5 (≈ 1.41 µM) | 0.5 (≈ 1.41 µM) | 
NC(=O)c1c(F)ccc(OCc2cccc(-c3ccc(C(F)(F)F)c(Cl)c3)c2)c1F | > 128 | > 128 | > 128 | 
CCc1ccc(-c2cccc(COc3ccc(F)c(C(N)=O)c3F)c2)cc1 | 0.125 (≈ 0.34 µM) | 0.5 (≈ 1.36 µM) | 0.5 (≈ 1.36 µM) | 
NC(=O)c1c(F)ccc(OCc2ccccc2)c1F | 16 (≈ 60.8 µM) | 64 (≈ 243 µM) | 32 (≈ 122 µM) | 
CN[C@H](CC(C)C)C(=O)N[C@H]1C(=O)N[C@@H](CC(N)=O)C(=O)N[C@H]2C(=O)N[C@H]3C(=O)N[C@H](C(=O)N[C@H](C(=O)O)c4cc(O)cc(O)c4-c4cc3ccc4O)[C@H](O)c3ccc(c(Cl)c3)Oc3cc2cc(c3O[C@@H]2O[C@H](CO)[C@@H](O)[C@H](O)[C@H]2O[C@H]2C[C@](C)(N)[C@H](O)[C@H](C)O2)Oc2ccc(cc2Cl)[C@H]1O [VANCOMYCIN] | 1 (≈ 0.69 µM) |  |  | MIC (Klebsiella pneumoniae): > 128 µg/mL; MBC (Staphylococcus aureus [9]): 0.5 µg/mL (≈ 0.345 µM); MBC (Bacillus subtilis [10]): 1 µg/mL (≈ 0.69 µM)
CCn1cc(C(=O)O)c(=O)c2cc(F)c(N3CCNCC3)cc21 [NORFLOXACIN] |  |  |  | fold change (FC) (Staphylococcus aureus [11]): 128
NC(=O)c1c(F)ccc(OCc2nc3cc(Cl)cnc3s2)c1F | 0.5 (≈ 1.41 µM) | 1 (≈ 2.81 µM) | 1 (≈ 2.81 µM) | 
CC(C)(C)c1ccc(-c2cccc(COc3ccc(F)c(C(N)=O)c3F)c2)cc1 | 2 (≈ 5.06 µM) | > 128 | > 128 | 
O=C(c1ccc(F)cc1)C1CCN(CCn2c(=O)[nH]c3ccccc3c2=O)CC1 [KETANSERIN] |  |  |  | half-life [12]: 30.4 min; half-life [13]: 14.5 min; half-life [14]: 8.57 min; CLint scaled [15]: 57.1 mL/min/kg; CLint scaled [16]: 171 mL/min/kg; CLint scaled [17]: 637 mL/min/kg
NC(=O)c1c(F)ccc(OCc2cc(Cl)cc(-c3ccc(C(F)(F)F)cc3)c2)c1F | 1 (≈ 2.26 µM) | > 128 | > 128 | 

Continued, in another order:

MIC (Bacillus subtilis [1]) [µg/mL] | MIC (Staphylococcus aureus [2]) [µg/mL] | MIC (Staphylococcus aureus [3]) [µg/mL] | Structure (SMILES) | other results
0.031 (≈ 0.0702 µM) | 0.25 (≈ 0.566 µM) | 0.25 (≈ 0.566 µM) | NC(=O)c1c(F)ccc(OCc2cccc(-c3ccc(C(F)(F)F)cc3Cl)c2)c1F | MIC (Bacillus subtilis [4]): 0.063 µg/mL (≈ 0.143 µM); MIC (Bacillus subtilis [5]): 0.063 µg/mL (≈ 0.143 µM); MIC (Bacillus subtilis [6]): 0.031 µg/mL (≈ 0.0702 µM)
> 128 | > 128 | > 128 | N#Cc1ccc(-c2cccc(COc3ccc(F)c(C(N)=O)c3F)c2)cc1 | 
0.125 (≈ 0.263 µM) | 0.5 (≈ 1.05 µM) | 0.5 (≈ 1.05 µM) | NC(=O)c1c(F)ccc(OCc2cccc(-c3ccc(C(F)(F)F)cc3C(F)(F)F)c2)c1F | 
0.125 (≈ 0.307 µM) | 2 (≈ 4.91 µM) | 1 (≈ 2.45 µM) | NC(=O)c1c(F)ccc(OCc2cccc(-c3ccc(C(F)(F)F)cc3)c2)c1F | 
0.25 (≈ 0.707 µM) | 1 (≈ 2.83 µM) | 1 (≈ 2.83 µM) | Cc1ccccc1-c1cccc(COc2ccc(F)c(C(N)=O)c2F)c1 | 
0.25 (≈ 0.677 µM) | 2 (≈ 5.41 µM) | 1 (≈ 2.71 µM) | COc1ccc(-c2cccc(COc3ccc(F)c(C(N)=O)c3F)c2)cc1 | 
> 128 | > 128 | > 128 | NC(=O)c1cc(C(F)(F)F)ccc1-c1cccc(COc2ccc(F)c(C(N)=O)c2F)c1 | 
0.125 (≈ 0.299 µM) | 1 (≈ 2.39 µM) | 1 (≈ 2.39 µM) | Cc1cc(Cl)ccc1-c1cccc(C(CO)Oc2ccc(F)c(C(N)=O)c2F)c1 (stereo not given) | 
0.031 (≈ 0.0759 µM) | 0.25 (≈ 0.612 µM) | 0.25 (≈ 0.612 µM) | NC(=O)c1c(F)ccc(OCc2cccc(-c3ccc(Cl)cc3Cl)c2)c1F | 
0.125 (≈ 0.316 µM) | 1 (≈ 2.53 µM) | 0.5 (≈ 1.26 µM) | CCCCc1ccc(-c2cccc(COc3ccc(F)c(C(N)=O)c3F)c2)cc1 | 
0.063 (≈ 0.148 µM) | 1 (≈ 2.35 µM) | 1 (≈ 2.35 µM) | NC(=O)c1c(F)ccc(OCc2cccc(-c3ccc(C(F)(F)F)cc3F)c2)c1F | 
0.125 (≈ 0.328 µM) | 1 (≈ 2.62 µM) | 1 (≈ 2.62 µM) | CCCc1ccc(-c2cccc(COc3ccc(F)c(C(N)=O)c3F)c2)cc1 | 
0.125 (≈ 0.35 µM) | 2 (≈ 5.6 µM) | 1 (≈ 2.8 µM) | NC(=O)c1c(F)ccc(OCc2cccc(-c3ccc(F)cc3)c2)c1F | 
32 (≈ 90.6 µM) | > 128 | > 128 | Cc1cccc(-c2cccc(COc3ccc(F)c(C(N)=O)c3F)c2)c1 | 
0.125 (≈ 0.305 µM) | > 128 | > 128 | CCCCCc1ccc(-c2cccc(COc3ccc(F)c(C(N)=O)c3F)c2)cc1 | 
0.5 (≈ 1.47 µM) | 2 (≈ 5.89 µM) | 2 (≈ 5.89 µM) | NC(=O)c1c(F)ccc(OCc2cccc(-c3ccccc3)c2)c1F | 
0.5 (≈ 1.14 µM) | 8 (≈ 18.3 µM) | 4 (≈ 9.15 µM) | NC(=O)c1c(F)ccc(OC(CO)c2cccc(-c3ccc(C(F)(F)F)cc3)c2)c1F (stereo not given) | 
